Measurements: ChEMBL document CHEMBL1817572, “New, potent, selective, and short-acting peptidic V1a receptor agonists” (J Med Chem, 2011)
Numbered stars: 1 amine (or outer) side, 2 acyl side, 3 side chain; on linkers, the order of the positions; unused ones are H or OH. Bridge positions count the residues as written; N and C are the ends. Square brackets hold non-standard residues; d marks the D form. Peptide text beside a SMILES is read from it. * marks the point of attachment. Orn(Me) = CN(CCC[C@H](N[*:1])C(=O)[*:2])[*:3]; Bta = N[C@@H](Cc1csc2ccccc12)C(=O)O; Orn = NCCC[C@H](N)C(=O)O; Dab = NCC[C@H](N)C(=O)O; N(Me)OMe = CON(C)*; NHCH2CH2OH = OCCN*; X2 = CC(O)CN*; X3 = OCCOCCN*; NHOH = ON*

Tests used:
Vasopressin V1a receptor = Vasopressin V1a receptor (Homo sapiens, UniProt P37288); test: Agonist activity at recombinant human vasopressin V1a receptor expressed in HEK293 cells by luciferase reporter gene assay; assay type: functional, cell-based
Vasopressin V1b receptor = target: T1, Vasopressin V1b receptor (Homo sapiens, UniProt P47901); test: Agonist activity at recombinant human vasopressin V1b receptor expressed in Flp-In-293 cells by luciferase reporter gene assay; assay type: functional, cell-based
T1 sequence (P47901 whole entry): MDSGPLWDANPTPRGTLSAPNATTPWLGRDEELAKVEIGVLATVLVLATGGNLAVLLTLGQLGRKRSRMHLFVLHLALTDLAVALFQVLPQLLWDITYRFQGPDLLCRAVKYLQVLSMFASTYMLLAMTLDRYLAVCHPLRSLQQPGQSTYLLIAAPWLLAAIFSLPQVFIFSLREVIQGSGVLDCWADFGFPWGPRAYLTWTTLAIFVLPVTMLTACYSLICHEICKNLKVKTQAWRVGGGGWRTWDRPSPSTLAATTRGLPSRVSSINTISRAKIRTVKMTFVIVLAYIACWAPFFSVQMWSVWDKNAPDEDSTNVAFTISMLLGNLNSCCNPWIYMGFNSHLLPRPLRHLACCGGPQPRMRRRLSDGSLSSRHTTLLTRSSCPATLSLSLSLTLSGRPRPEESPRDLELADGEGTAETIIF
How it was run: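 Reporter gene assays in HEK293 cells transiently cotransfected with V1a (human or rat) or human V2 receptor vector plus NFAT-luciferase (V1a) or CRE-luciferase (V2) reporter; V1b in Flp-In-293 stably expressing receptor, OT in CHO-K1 stably expressing receptor, both transiently transfected with NFAT-luciferase. Two days post-transfection, peptides added for 5 h at 37 °C, lysis with luciferin, luminescence read.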

Oxytocin receptor = target: T2, Oxytocin receptor (Homo sapiens, UniProt P30559); test: Agonist activity at human OT receptor expressed in CHO-K1 cells by luciferase reporter gene assay; assay type: functional, cell-based
T2 sequence (P30559 whole entry): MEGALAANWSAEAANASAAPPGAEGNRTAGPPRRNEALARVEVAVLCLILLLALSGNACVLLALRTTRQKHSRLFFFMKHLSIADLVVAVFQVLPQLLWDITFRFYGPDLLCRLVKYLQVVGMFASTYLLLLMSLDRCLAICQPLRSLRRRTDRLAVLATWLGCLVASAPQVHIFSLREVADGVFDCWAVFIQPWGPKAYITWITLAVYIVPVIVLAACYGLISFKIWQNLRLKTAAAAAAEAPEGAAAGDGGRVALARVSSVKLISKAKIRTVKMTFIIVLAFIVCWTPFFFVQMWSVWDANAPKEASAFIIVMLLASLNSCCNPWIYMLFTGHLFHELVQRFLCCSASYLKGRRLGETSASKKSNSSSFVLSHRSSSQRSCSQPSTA

Vasopressin V2 receptor = Vasopressin V2 receptor (Homo sapiens, UniProt P30518); test: Agonist activity at recombinant human vasopressin V2 receptor expressed in HEK293 cells by luciferase reporter gene assay; assay type: functional, cell-based
[1] = target: Vasopressin V1a/V2 (Homo sapiens) (UniProt P30518+P37288); test: Selectivity ratio of EC50 for human vasopressin V2 receptor to EC50 for human vasopressin V1a receptor
Homo sapiens [2] = species on record: Homo sapiens; test: Selectivity ratio of EC50 for human vasopressin V1b receptor to EC50 for human vasopressin V1a receptor
Homo sapiens [3] = species on record: Homo sapiens; test: Selectivity ratio of EC50 for human oxytocin receptor to EC50 for human vasopressin V1a receptor

Sequence of Vasopressin V1a receptor (P37288 whole entry): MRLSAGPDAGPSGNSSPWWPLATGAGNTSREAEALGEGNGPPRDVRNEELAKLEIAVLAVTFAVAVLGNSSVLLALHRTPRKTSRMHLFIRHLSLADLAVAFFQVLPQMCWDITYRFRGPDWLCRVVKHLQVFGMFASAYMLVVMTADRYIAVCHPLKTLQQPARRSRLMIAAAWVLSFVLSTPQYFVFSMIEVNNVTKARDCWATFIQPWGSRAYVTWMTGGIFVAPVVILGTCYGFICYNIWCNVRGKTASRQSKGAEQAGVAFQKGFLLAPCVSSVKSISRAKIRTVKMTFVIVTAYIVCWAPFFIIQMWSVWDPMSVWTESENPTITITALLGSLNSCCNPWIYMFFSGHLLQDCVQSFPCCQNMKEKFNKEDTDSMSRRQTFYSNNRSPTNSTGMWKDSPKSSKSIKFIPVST
Sequence of Vasopressin V2 receptor (P30518 whole entry): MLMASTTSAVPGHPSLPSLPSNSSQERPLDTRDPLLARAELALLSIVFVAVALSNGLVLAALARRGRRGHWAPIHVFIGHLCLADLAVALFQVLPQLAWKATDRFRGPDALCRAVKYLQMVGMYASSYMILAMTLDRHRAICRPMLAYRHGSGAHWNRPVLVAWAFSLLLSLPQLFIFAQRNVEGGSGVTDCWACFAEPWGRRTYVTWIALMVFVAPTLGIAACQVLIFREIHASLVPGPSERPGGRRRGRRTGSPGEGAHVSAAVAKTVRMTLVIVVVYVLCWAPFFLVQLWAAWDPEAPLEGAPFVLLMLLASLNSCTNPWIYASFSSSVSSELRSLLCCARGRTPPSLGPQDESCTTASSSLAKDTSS
Sequence of Vasopressin V1a/V2 (Homo sapiens) (P30518 whole entry, looked up): as the sequence (P30518 whole entry) above
Sequence of Vasopressin V1a/V2 (Homo sapiens) (P37288 whole entry, looked up): as the sequence (P37288 whole entry) above

Compound | EC50 (Vasopressin V1a receptor; read-out: EC50) [nM] | EC50 (Vasopressin V1b receptor; read-out: EC50) [nM] | EC50 (Oxytocin receptor; read-out: EC50) [nM] | EC50 (Vasopressin V1a receptor; hek293, read-out: EC50) [nM] | EC50 (Vasopressin V1a receptor; read-out: pEC50 (converted)) [nM] | EC50 (Vasopressin V1b receptor; flp-in-293, read-out: EC50) [nM] | EC50 (Vasopressin V1b receptor; read-out: pEC50 (converted)) [nM] | EC50 (Vasopressin V2 receptor; hek293, read-out: EC50) [nM] | EC50 (Vasopressin V2 receptor; read-out: pEC50 (converted)) [nM] | EC50 (Oxytocin receptor; cho-k1, read-out: EC50) [nM] | EC50 (Oxytocin receptor; read-out: pEC50 (converted)) [nM] | Ratio EC50 [1] | EC50 (Vasopressin V2 receptor; read-out: EC50) [nM] | Ratio EC50 (Homo sapiens [2]) | Ratio EC50 (Homo sapiens [3])
CC[C@H](C)[C@@H]1NC(=O)[C@H](Cc2ccc(O)cc2)NC(=O)[C@@H](N)CSSC[C@@H](C(=O)N2CCC[C@H]2C(=O)N[C@@H](CCCN)C(=O)NCC(N)=O)NC(=O)[C@H](CC(N)=O)NC(=O)[C@H](CCC(N)=O)NC1=O | 0.23 | 56 | 3.3 |  |  |  |  |  |  |  |  |  |  |  | 
CC[C@H](C)[C@@H]1NC(=O)[C@H](C)NC(=O)[C@@H](N)CSSC[C@@H](C(=O)N2CCC[C@H]2C(=O)N[C@@H](CCN)C(=O)NCC(N)=O)NC(=O)[C@H](CC(N)=O)NC(=O)[C@H](CCC(N)=O)NC1=O (H-CAIQNCP[Dab]G-NH2; disulfide 1-6) |  |  |  | > 1000 | > 1000 | > 10000 | > 10000 | > 10000 | > 10000 | > 10000 | > 10000 |  |  |  | 
NCCC[C@H](NC(=O)[C@@H]1CCCN1C(=O)[C@@H]1CSSC[C@H](N)C(=O)N[C@@H](Cc2ccccc2)C(=O)N[C@@H](Cc2ccccc2)C(=O)N[C@@H](CCC(N)=O)C(=O)N[C@@H](CC(N)=O)C(=O)N1)C(=O)NCC(N)=O (H-CFFQNCP[Orn]G-NH2; disulfide 1-6) | 0.14 | 15 |  |  |  |  |  |  |  | > 10000 | > 10000 | 65 | 9.2 | 100 | > 71000
CC[C@H](C)[C@@H]1NC(=O)[C@H](Cc2ccccc2)NC(=O)[C@@H](N)CSSC[C@@H](C(=O)N2CCC[C@H]2C(=O)N[C@@H](CCCN)C(=O)NCC(N)=O)NC(=O)[C@H](CC(N)=O)NC(=O)[C@H](CC(=O)NCCO)NC1=O (H-CFID(NHCH2CH2OH)NCP[Orn]G-NH2; disulfide 1-6) | 8 | 26 |  |  |  |  |  | > 10000 | > 10000 | > 10000 | > 10000 | > 1200 |  | 3.2 | > 1200
CC[C@H](C)[C@@H]1NC(=O)[C@H](Cc2ccccc2)NC(=O)[C@@H](N)CSSC[C@@H](C(=O)N2CCC[C@H]2C(=O)N[C@@H](CCCN)C(=O)NCC(N)=O)NC(=O)[C@H](CC(N)=O)NC(=O)[C@H](CC(=O)NCC(C)O)NC1=O (some centres not stated) (H-CFID(X2)NCP[Orn]G-NH2; disulfide 1-6) | 5.2 | 28 |  |  |  |  |  | > 10000 | > 10000 | > 10000 | > 10000 | > 1900 |  | 5.3 | > 1900
CC[C@H](C)[C@@H]1NC(=O)[C@H](Cc2ccccc2)NC(=O)[C@@H](N)CSSC[C@@H](C(=O)N2CCC[C@H]2C(=O)N[C@@H](CCCN)C(=O)NCC(N)=O)NC(=O)[C@H](CC(N)=O)NC(=O)[C@H](CC(=O)NCCOCCO)NC1=O (H-CFID(X3)NCP[Orn]G-NH2; disulfide 1-6) | 4.8 | 41 |  |  |  |  |  | > 10000 | > 10000 | > 10000 | > 10000 | > 2000 |  | 8.5 | > 2000
CC[C@H](C)[C@@H]1NC(=O)[C@H](Cc2ccccc2)NC(=O)[C@@H](N)CSSC[C@@H](C(=O)N2CCC[C@H]2C(=O)N[C@@H](CCCN)C(=O)NCC(N)=O)NC(=O)[C@H](CC(N)=O)NC(=O)[C@H](CCC(=O)N(C)OC)NC1=O (H-CFIE(N(Me)OMe)NCP[Orn]G-NH2; disulfide 1-6) | 69 | 540 |  |  |  |  |  |  |  | > 10000 | > 10000 | 17 | 1200 | 7.8 | > 140
CC[C@H](C)[C@@H]1NC(=O)[C@H](Cc2ccccc2)NC(=O)[C@@H](N)CSSC[C@@H](C(=O)N2CCC[C@H]2C(=O)N[C@@H](CCCN)C(=O)NCC(N)=O)NC(=O)[C@H](CC(N)=O)NC(=O)[C@H](CCC(=O)NO)NC1=O (H-CFIE(NHOH)NCP[Orn]G-NH2; disulfide 1-6) | 12 | 70 |  |  |  |  |  |  |  | > 10000 | > 10000 | 14 | 170 | 5.8 | > 830
CC[C@H](C)[C@@H]1NC(=O)[C@H](Cc2ccccc2)NC(=O)[C@@H](N)CSSC[C@@H](C(=O)N2CCC[C@H]2C(=O)N[C@@H](CCCNC)C(=O)NCC(N)=O)NC(=O)[C@H](CC(N)=O)NC(=O)[C@H](CC(N)=O)NC1=O (H-CFINNCP[Orn(Me)]G-NH2; disulfide 1-6) | 2.4 | 65 |  |  |  |  |  | > 10000 | > 10000 | > 10000 | > 10000 | > 4100 |  | 27 | > 4100
CC[C@H](C)[C@@H]1NC(=O)[C@H](Cc2csc3ccccc23)NC(=O)[C@@H](N)CSSC[C@@H](C(=O)N2CCC[C@H]2C(=O)N[C@@H](CCN)C(=O)NCC(N)=O)NC(=O)[C@H](CC(N)=O)NC(=O)[C@H](CCC(N)=O)NC1=O (H-C[Bta]IQNCP[Dab]G-NH2; disulfide 1-6) |  | 360 |  | > 1000 | > 1000 |  |  | > 10000 | > 10000 | > 10000 | > 10000 |  |  |  | 

Now from value to compound:

EC50 (Vasopressin V1a receptor; read-out: EC50) [nM] | EC50 (Vasopressin V1b receptor; read-out: EC50) [nM] | EC50 (Oxytocin receptor; read-out: EC50) [nM] | EC50 (Vasopressin V1a receptor; hek293, read-out: EC50) [nM] | EC50 (Vasopressin V1a receptor; read-out: pEC50 (converted)) [nM] | EC50 (Vasopressin V1b receptor; flp-in-293, read-out: EC50) [nM] | EC50 (Vasopressin V1b receptor; read-out: pEC50 (converted)) [nM] | EC50 (Vasopressin V2 receptor; hek293, read-out: EC50) [nM] | EC50 (Vasopressin V2 receptor; read-out: pEC50 (converted)) [nM] | EC50 (Oxytocin receptor; cho-k1, read-out: EC50) [nM] | EC50 (Oxytocin receptor; read-out: pEC50 (converted)) [nM] | Ratio EC50 [1] | EC50 (Vasopressin V2 receptor; read-out: EC50) [nM] | Ratio EC50 (Homo sapiens [2]) | Ratio EC50 (Homo sapiens [3]) | Compound
5.7 | 30 |  |  |  |  |  | > 10000 | > 10000 | > 10000 | > 10000 | > 1700 |  | 5.2 | > 1700 | CCNC(=O)C[C@@H]1NC(=O)[C@H]([C@@H](C)CC)NC(=O)[C@H](Cc2ccccc2)NC(=O)[C@@H](N)CSSC[C@@H](C(=O)N2CCC[C@H]2C(=O)N[C@@H](CCCN)C(=O)NCC(N)=O)NC(=O)[C@H](CC(N)=O)NC1=O (H-CFID(NHEt)NCP[Orn]G-NH2; disulfide 1-6)
3.6 | 39 |  |  |  |  |  | > 10000 | > 10000 | > 10000 | > 10000 | > 2700 |  | 10 | > 2700 | CC[C@H](C)[C@@H]1NC(=O)[C@H](Cc2ccccc2)NC(=O)[C@@H](N)CSSC[C@@H](C(=O)N2CCC[C@H]2C(=O)N[C@@H](CCCN)C(=O)NCC(N)=O)NC(=O)[C@H](CC(N)=O)NC(=O)[C@H](CC(=O)NC)NC1=O (H-CFID(NHMe)NCP[Orn]G-NH2; disulfide 1-6)
4.1 | 56 |  |  |  |  |  |  |  | > 10000 | > 10000 | 630 | 2600 | 13 | > 2400 | CC[C@H](C)[C@@H]1NC(=O)[C@H](Cc2ccccc2)NC(=O)[C@@H](N)CSSC[C@@H](C(=O)N2CCC[C@H]2C(=O)N[C@@H](CCCN)C(=O)NCC(N)=O)NC(=O)[C@H](CC(N)=O)NC(=O)[C@H](CC(=O)NO)NC1=O (H-CFID(NHOH)NCP[Orn]G-NH2; disulfide 1-6)
6 | 59 | > 10000 |  |  |  |  |  |  |  | 174 | 35 | 210 | 9.8 | > 1600 | CC[C@H](C)[C@@H]1NC(=O)[C@H](Cc2ccccc2)NC(=O)[C@@H](N)CSSC[C@@H](C(=O)N2CCC[C@H]2C(=O)N[C@@H](CCCN)C(=O)NCC(N)=O)NC(=O)[C@H](CC(N)=O)NC(=O)[C@H](CCC(=O)NC)NC1=O (H-CFIE(NHMe)NCP[Orn]G-NH2; disulfide 1-6)
